The results in this text go back to ChEMBL document CHEMBL4177752, “Discovery of Novel Schizocommunin Derivatives as Telomeric G-Quadruplex Ligands That Trigger Telomere Dysfunction and the Deoxyribonucleic Acid (DNA) Damage Response” (J Med Chem, 2018).

Series [1] has as its system Mus musculus. The series is described as follows: Toxicity in BALB/C-nu/nu mouse xenografted with human SiHa cells assessed as decrease in body weight at 1 mg/kg, ip administered daily for 3 weeks measured everyday during compound dosing. The format is organism-based. The following applies: in vivo, 504 h. The essentials:
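SiHa cells (1×10^7 per 100 µL, serum-free DMEM) were injected subcutaneously. Grown tumors were divided into pieces and implanted into BALB/C-nu/nu mice. Caliper volume (1/2 × L × W²) and body weight were recorded daily; tumors were weighed at the end.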
In general terms: Xenograft models place foreign cells or tissue in a host animal.

Series [2] relates to Quadruplex DNA. The experiment in a line: Stabilization of F21T telomeric G-quadruplex DNA (unknown origin) assessed as change in melting temperature at 1 uM by FRET assay. The format is nucleic-acid assay. The essentials:
(§1)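 FRET melting: 0.2 µM F21T or F10T (FAM/TAMRA-labelled), with or without 1.0 µM ligand, in 10 mM Tris-HCl pH 7.4 with 60 mM KCl. Excitation 470 nm, emission 530 nm, read every 1 °C from 37–99 °C at 1 °C/min with a 30 s hold. ΔTm = Tm(DNA+ligand) − Tm(DNA).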

A short description of series [3]: Stabilization of F10T hairpin duplex DNA (unknown origin) assessed as change in melting temperature at 1 uM by FRET assay. The essentials: as §1
Series [4] has as its target Quadruplex DNA. The series is described as follows: Binding affinity to HTG21 telomeric G-quadruplex DNA (unknown origin) by SPR method. Type of series: nucleic-acid assay. The essentials: (§2)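 SPR: biotinylated HTG21 or hairpin DNA (200 nM) was folded in 50 mM Tris-HCl pH 7.4 with 100 mM KCl and captured to about 1,000 RU on an NLC chip against a blank reference cell. Ligand at 0.625–40 µM was injected at 25 µL/min (400 s association, 300 s dissociation) at 25 °C. The chip was regenerated with 1 M KCl and blank sensorgrams were subtracted.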
On the technique in general: Surface plasmon resonance follows binding to a sensor surface in real time, without labels.

Series [5] is described as follows: Binding affinity to hairpin duplex DNA (unknown origin) by SPR method. An outline of the steps:
as §2

Series [6] concerns HeLa. The experiment in a line: Antiproliferative activity against human HeLa cells after 48 hrs by MTT assay. The format is functional, cell-based. The essentials:
(§3)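 Cells seeded at 5.0×10^3 per well and exposed to a range of compound concentrations for 48 h. MTT (2.5 mg/mL solution) was then added for 4 h, formazan was dissolved in DMSO, and OD was read at 570 nm. HL-60 was grown in RPMI-1640 with 10% FBS, the other lines in DMEM with 10% FBS, at 37 °C and 5% CO2. Triplicates; IC50 taken from mean OD versus concentration curves.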
(Tetrazolium assays rely on reduction of a dye to a coloured formazan, in cell work by metabolically active cells.)

The test system of series [7] is SiHa. The experiment in a line: Antiproliferative activity against human SiHa cells after 48 hrs by MTT assay. Type of series: functional, cell-based. The essentials:
as §3

The subject of series [8] is HL-60. The experiment in a line: Antiproliferative activity against human HL60 cells after 48 hrs by MTT assay. As to conditions: HL-60, 48 h. Type of series: functional, cell-based. An outline of the steps:
as §3

The test system of series [9] is A549. The series is described as follows: Antiproliferative activity against human A549 cells after 48 hrs by MTT assay. Type of series: functional, cell-based. As to conditions: A549, 48 h. An outline of the steps: as §3
Series [10] has as its system U2OS. The series is described as follows: Antiproliferative activity against human U2OS cells after 48 hrs by MTT assay. The format is functional, cell-based. The essentials: as §3
For series [11], the system named is Quadruplex DNA. The experiment in a line: Stabilization of F21T telomeric G-quadruplex DNA (unknown origin) at 1 uM in presence of non-fluorescent duplex DNA ds26 by FRET assay. Type of series: nucleic-acid assay. An outline of the steps: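 Competition FRET: 0.2 µM F21T with 1 µM ligand, plus or minus unlabelled duplex ds26 at 3 µM (15-fold) or 10 µM (50-fold), in 10 mM Tris-HCl pH 7.4 with 60 mM KCl. Melting monitored at 470/530 nm over 37–99 °C.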

Series [12] in a line: Binding affinity to hairpin duplex DNA (unknown origin) at 40 uM by SPR method. An outline of the steps: as §2
Series [13] in a line: Inhibition of telomerase (unknown origin) by TRAP-LIG assay. Also on record: species or system Homo sapiens.
For series [14], the system named is Quadruplex DNA. The experiment in a line: Stabilization of telomeric G-quadruplex DNA in human SiHa cells assessed as increase in BG4 foci per nucleus at 2 uM after 24 hrs by DAPI staining-based immunofluorescence method relative to control. Type of series: cell-based. An outline of the steps: (§4)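 Cells were treated 24 h with 2 µM compound or 0.1% DMSO, then fixed (4% paraformaldehyde), permeabilized (0.5% Triton X-100) and blocked (5% goat serum). Staining used BG4 (80 ng/µL, 37 °C 3 h) with anti-FLAG, and/or γ-H2AX, TRF2 or POT1 antibodies at 4 °C overnight. Alexa 488/555 secondaries and DAPI followed. Foci or co-localized foci per nucleus were counted by confocal microscopy; mean ± SEM, two-tailed unpaired t test.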

Series [15] concerns Quadruplex DNA. The experiment in a line: Stabilization of telomeric G-quadruplex DNA in human U2OS cells assessed as increase in BG4 foci per nucleus at 2 uM after 24 hrs by DAPI staining-based immunofluorescence method. Type of series: cell-based. The essentials:
as §4

In series [16] the test system is Quadruplex DNA. The experiment in a line: Stabilization of telomeric G-quadruplex DNA in human SiHa cells assessed as induction of DNA damage response by measuring gamma-H2AX foci formation per nucleus at 2 uM after 24 hrs by DAPI staining-based immunofluorescence method relative to control. Type of series: cell-based. The essentials:
as §4

Series [17] has as its system U2OS. The experiment in a line: Cell cycle arrest in human U2OS cells at 1 uM after 12 hrs by propidium iodide staining-based flow cytometric method. The format is functional. The essentials: (§5)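 SiHa or U2OS cells (2.0×10^5 per well) were treated with compound or DMSO for 12 h, fixed in ice-cold 70% ethanol overnight, and stained with 50 µg/mL PI plus RNase A for 30 min at room temperature in the dark. 10,000 events were collected by flow cytometry to give the phase distribution.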

Series [18] has as its system SiHa. The series is described as follows: Cell cycle arrest in human SiHa cells at 1 uM after 12 hrs by propidium iodide staining-based flow cytometric method. The format is functional. An outline of the steps:
as §5

Activity calls are given as the source filed them. The calls are words filed in the database; no cut-off is given here.

In the case of `COc1cccc2c1C(=O)c1c(O)c3c(c(O)c1C2=O)C[C@@](O)(C(=O)CO)C[C@@H]3O[C@H]1C[C@H](N)[C@H](O)[C@H](C)O1` [DOXORUBICIN], the Activity entry in [1] is given as “Toxic”.

In general, ΔTm refers to the change in melting temperature against a reference sample. The Kd is the equilibrium constant for the complex coming apart. Read a high Kd as weaker binding. The term IC50 denotes the point on the concentration scale where inhibition reaches its midpoint. For the molecule `CN1CCN(c2cc3c(cc2F)/C(=C/c2nc4cc(NCCN5CCCCC5)c(F)cc4c(=O)[nH]2)C(=O)N3)CC1`, the ΔTm in series [2] came out at 21.4 °C; in [3] it was 0.2 °C. The results for the Kd in series [4] and in series [5] were 8.8 µM and 16 µM, respectively. In addition, the IC50 in series [6] came out at 2.8 µM; in [7] it was 4.4 µM; in series [8], 2.9 µM; in series [9] it was 1.4 µM; in series [10] it was 5.3 µM.

In the case of `CN(C)CCCNc1cc2nc(/C=C3/C(=O)Nc4cc(N5CCN(C)CC5)ccc43)n(C)c(=O)c2cc1F`, the ΔTm in series [2] came to 7.4 °C; in [3] it was 0.1 °C. Also, the Kd in [4] is 30 µM; in [5], greater than 40 µM. Also, the IC50 in series [6] amounted to 14 µM; in [7], 14 µM; in series [8], 30.6 µM; in series [9], 15.4 µM; in series [10], 12.5 µM.

`CN(C)CCCNc1ccc2c(=O)[nH]c(/C=C3\C(=O)Nc4ccccc43)nc2c1`: the ΔTm amounted to 8.4 °C in series [2] and 0.1 °C in series [3]. Further, the result in series [11] was Active. The molecule also yielded a Kd in series [4] greater than 40 µM. Also, the outcome in [12], in series [14], in series [15], in [16], in [17] and in [18] was inactive. Further, the half-maximal inhibitory concentration (IC50) in [6] was 42.5 µM; in [7], 27.6 µM; in [8], 4.1 µM; in series [9] it was 19.6 µM; in series [10], 20.4 µM; in series [13], greater than 40 µM.

Turning to `CN(C)CCNc1cc2nc(/C=C3\C(=O)Nc4cc(N5CCN(C)CC5)c(F)cc43)[nH]c(=O)c2cc1F`, the ΔTm was 22.5 °C in series [2] and 0.3 °C in [3]. The Kd in series [4] came out at 6.2 µM; in [5] it was 15 µM. Besides, the IC50 in [6] turned out to be 7.7 µM; in series [7], 11.4 µM; in series [8], 2.8 µM; in [9], 6 µM; in series [10], 5.7 µM.

In the case of `CCN(CC)CCCNc1cc2nc(/C=C3\C(=O)Nc4cc(N5CCN(C)CC5)ccc43)[nH]c(=O)c2cc1F`, the ΔTm was found to be 20.6 °C in series [2] and 0.2 °C in series [3]. In [4], this molecule yielded a Kd of 7.4 µM. In series [12], the outcome was inactive. Moreover, the IC50 in series [6] amounted to 10 µM; in series [7], 2.8 µM; in series [8] it was 5.4 µM; in series [9], 2.3 µM; in [10] it was 7.6 µM.

`O=C1Nc2cc(N3CCOCC3)c(F)cc2/C1=C/c1nc2cc(NCCCN3CCOCC3)c(F)cc2c(=O)[nH]1`: the results for the ΔTm in [2] and in series [3] were 5.2 °C and 0.2 °C, respectively. Further, the Kd in series [4] was greater than 40 µM. In series [12], the result was inactive. The IC50 in series [6], in series [7], in series [8], in [9] and in series [10] was greater than 50 µM each time.

With `CN(C)CCCN(CCCN(C)C)c1cc2nc(/C=C3\C(=O)Nc4ccccc43)[nH]c(=O)c2cc1F`, the ΔTm turned out to be 12.6 °C in series [2] and 0.2 °C in [3]. Besides, the Kd in series [4] was found to be 23 µM. Besides, the outcome in [12] was inactive. In addition, the IC50 is 48.6 µM in series [6]; 10.1 µM in series [7]; 16.1 µM in [8]; greater than 50 µM in series [9]; greater than 50 µM in series [10].

On to `CCN(CC)CCCNc1cc2nc(/C=C3\C(=O)Nc4cc(N5CCN(C)CC5)c(F)cc43)[nH]c(=O)c2cc1F`, for which the ΔTm in series [2] came to 25.3 °C; in series [3] it was 0.1 °C. In series [4], this molecule showed a Kd of 4.9 µM. For the same molecule, in series [12], the outcome was inactive. The IC50 was 9.6 µM in series [6]; 7.9 µM in series [7]; 5.7 µM in [8]; 6.1 µM in series [9]; 10.2 µM in [10].

Take `CN(C)CCCNc1cc2nc(/C=C3\C(=O)Nc4cc(N5CCN(C)CC5)c(F)cc43)[nH]c(=O)c2cc1F`: the ΔTm was determined as 24.6 °C in [2] and 0.1 °C in [3]. The result in [11] was Active. The molecule further showed a Kd in series [4] of 7.6 µM. The outcome in series [12] was inactive. The half-inhibitory concentration (IC50) in [6] worked out at 17.6 µM; in series [7] it was 4.9 µM; in series [8], 3.8 µM; in [9], 5.9 µM; in series [10], 9 µM; in series [13], 12.3 µM.

`O=C1Nc2ccccc2/C1=C/c1nc2cc(NCCCN3CCOCC3)c(F)cc2c(=O)[nH]1`: the ΔTm in series [2] was determined as 8.6 °C; in [3] it was 0.1 °C. Besides, in series [4], the Kd is greater than 40 µM. In addition, the outcome in [12] was inactive. Moreover, the IC50 in series [6], in series [7], in [8], in [9] and in series [10] was greater than 50 µM throughout.

As for `CCN(CC)CCCNc1cc2nc(/C=C3\C(=O)Nc4cc(N5CCOCC5)c(F)cc43)[nH]c(=O)c2cc1F`, the ΔTm in series [2] is 9 °C; in series [3], 0.1 °C. This molecule also showed a Kd in series [4] greater than 40 µM. In addition, the outcome in [12] was inactive. Further, the IC50 in [6] is 34.3 µM; in [7] it was 43.6 µM; in [8], 4.2 µM; in [9], greater than 50 µM; in [10], 32.4 µM.

As for `CN(C)CCCNc1c2ccccc2nc2c1[nH]c1ccccc12`, the ΔTm is 11.6 °C in series [2] and 5.2 °C in series [3]. Also, the result in series [11] was inactive.
